Results pooled from the literature.
Lines come from different studies, so protocols differ.
Cell line: BT-549
Read-out: cell growth or viability

The GI50 of `COc1cc(-c2ccc(-c3ccc(C(=N)N)nc3)s2)cc(OC)c1OC` is reported as 1670 nM (SRB).
With `COc1ccc(C(=O)/C=C/c2cccc(Cl)c2Cl)cc1S(N)(=O)=O` the GI50 was 4700 nM (SRB; 48 h).
With `CC(=O)O[C@H]1C(=O)[C@@]2(C)[C@H]([C@H](OC(=O)c3ccccc3)[C@]3(O)C[C@H](OC(=O)[C@H](O)[C@@H](NC(=O)c4ccccc4)c4ccccc4)C(C)=C1C3(C)C)[C@]1(OC(C)=O)CO[C@@H]1C[C@@H]2O` the IC50 was 3.1 nM (ATP luminescence; 72 h).
`COc1ccc(-c2ccc(-c3ccc(C(=N)N)nc3)s2)cc1` has a GI50 of 1700 nM (SRB).
`COc1ccc(C(=O)/C=C/c2cccc3ccccc23)cc1S(N)(=O)=O` gave a GI50 of 1800 nM (SRB; 48 h).
`COc1cccc(Oc2ccccc2NC(=O)CNC(=O)c2cccc3ccccc23)c1` gave a GI50 of 295 nM (SRB; 48 h).
The inhibition of `O=C1Nc2ccccc2C1=NNc1nnc2n1N=C(c1ccccc1)CS2` is reported as 28% (SRB; 10 µM).
`COc1cccc2c1C(=O)c1c(O)c3c(c(O)c1C2=O)C[C@@](O)(C(=O)CO)C[C@@H]3O[C@H]1C[C@H](N)[C@H](O)[C@H](C)O1` gave an IC50 of 1.05 µg/mL (neutral red; 48 h).
`C#C[C@@]1(O)[C@@H](CO)O[C@@H](n2cc(Br)c3c(N)ncnc32)[C@@H]1O` gave a GI50 of 147 nM (SRB).
`CC(=O)O[C@@]12CO[C@@H]1C[C@H](O)[C@@]1(C)C(=O)[C@H](O)C3=C(C)[C@@H](OC(=O)[C@H](O)[C@@H](NC(=O)OC(C)(C)C)c4ccccc4)C[C@@](O)([C@@H](OC(=O)c4ccccc4)[C@H]21)C3(C)C` gave an IC50 of 1 nM (ATP luminescence; 72 h).
With `Cl.Oc1cccc2c1[nH]c1c(C3=CC4(O)CC/C=C\CCCCN5CCC3C3(CC6/C=C\CCCCN6C43)C5)nccc12` (single isomer, unassigned; (+)) the IC50 was 1.05 µg/mL (neutral red; 48 h).
